Measurements published in article PMC10438863 (Journal of Enzyme Inhibition and Medicinal Chemistry, 2023).

Legend:
[1] = system: K562 cell line; experiment: CCK-8 antiproliferative assay, K562; format: cell-based; settings: for inhibition at 0.1 µM / inhibition at 1 µM / IC50: Homo sapiens, K562, 72 h; for inhibition at 0.1 µM / inhibition at 1 µM: read-out: Inhibition rate (%); for IC50: read-out: IC50 (µM) K562; for fold decrease in antiproliferative activities of K562 cell lines: relative to 12d
Summary of the method: (§1)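 Cells were grown in RPMI-1640 with 10% FBS at 37 °C in 5% CO2. About 3.5 × 10^3 cells/well were seeded, grown 24 h, then given test compound at several concentrations for 72 h in triplicate wells. CCK-8 was added for 2–3 h and OD read at 450 nm to give inhibition rate or IC50. K562 screen: mean of ≥2 independent experiments. Five-line panel: mean ± SD of three.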

[2] = system: H22; experiment: CCK-8 antiproliferative assay, H22; format: cell-based, mouse; settings: Mus musculus, H22, 72 h, read-out: IC50 (µM) H22
Summary of the method: as §1

[3] = system: normal cell line HFL-1; experiment: CCK-8 assay, normal cell line HFL-1; format: cell-based; settings: Homo sapiens, HFL1, 72 h, read-out: IC50 (µM) HFL-1
Summary of the method: as §1

[4] = system: Hela; experiment: CCK-8 antiproliferative assay, Hela; format: cell-based; settings: Homo sapiens, HeLa, 72 h, read-out: IC50 (µM) Hela
Summary of the method: as §1

[5] = system: A549; experiment: CCK-8 antiproliferative assay, A549; format: cell-based; settings: Homo sapiens, A549, 72 h, read-out: IC50 (µM) A549
Summary of the method: as §1

Row | SMILES | inhibition at 0.1 µM [1] [%] | inhibition at 1 µM [1] [%] | IC50 [2] [µM] | IC50 [1] [µM] | fold decrease in antiproliferative activities of K562 cell lines [1] | IC50 [3] [µM] | IC50 [4] [µM] | IC50 [5] [µM]
1 | COc1cc2c(c(OC)c1OC)CC(Cc1ccc(C)c(F)c1)C2 (centres unmarked) [Compound 12f, 2–(3-fluoro-4-methylbenzyl)-4,5,6-trimethoxy-2,3-dihydro-1H-indene] | 6.65 | 72 | – | – | – | – | – | –
2 | COc1cc2c(c(OC)c1OC)CC(Cc1ccc(N)cc1)C2 (centres unmarked) [Compound 12n, 4-((4,5,6-trimethoxy-2,3-dihydro-1H-inden-2-yl)methyl)aniline] | 5.81 | 78.8 | – | – | – | – | – | –
3 | COc1ccc(CC2Cc3cc(OC)c(OC)cc3C2)cc1O [Compound 15a, 5-((5,6-dimethoxy-2,3-dihydro-1H-inden-2-yl)methyl)-2-methoxyphenol] | 45.6 | 81.5 | 0.307 ± 0.015 | 0.192 ± 0.013 | about 7 fold | 5 ± 0.306 | 0.317 ± 0.027 | 0.753 ± 0.04
4 | COc1ccc(CC2Cc3cc(OC)c(OC)c(OC)c3C2)cc1F (centres unmarked) [Compound 12e, 2–(3-fluoro-4-methoxybenzyl)-4,5,6-trimethoxy-2,3-dihydro-1H-indene] | 10.2 | 67 | – | – | – | – | – | –
5 | COc1cc2c(c(OC)c1OC)CC(Cc1ccc(F)c(F)c1)C2 (centres unmarked) [Compound 12g, 2–(3,4-difluorobenzyl)-4,5,6-trimethoxy-2,3-dihydro-1H-indene] | 4.71 | 7.74 | – | – | – | – | – | –
6 | COc1ccc(CC2Cc3cc(O)c(OC)cc3C2)cc1O (centres unmarked) [Compound 15b, 2–(3-hydroxy-4-methoxybenzyl)-6-methoxy-2,3-dihydro-1H-inden-5-ol] | 31.4 | 89.2 | 0.575 ± 0.041 | 0.425 ± 0.027 | ~15 fold | 11.3 ± 1.4 | 3.17 ± 0.108 | 2.01 ± 0.117
7 | COc1cc2c(c(OC)c1OC)CC(Cc1ccc(C(F)(F)F)cc1)C2 (centres unmarked) [Compound 12p, 4,5,6-trimethoxy-2–(4-(trifluoromethyl)benzyl)-2,3-dihydro-1H-indene] | 12.6 | 15.4 | – | – | – | – | – | –
8 | COc1cc2c(c(OC)c1OC)CC(Cc1cccc3c1ccn3C)C2 (centres unmarked) [Compound 12v, 1-methyl-4-((4,5,6-trimethoxy-2,3-dihydro-1H-inden-2-yl)methyl)-1H-indole] | 5.02 | 28.5 | – | – | – | – | – | –
9 | COc1ccc(CC2Cc3cc(OC)c(OC)c(OC)c3C2)cc1OC (centres unmarked) [Compound 12b, 2–(3,4-dimethoxybenzyl)-4,5,6-trimethoxy-2,3-dihydro-1H-indene] | 5.8 | 15.2 | – | – | – | – | – | –
10 | COc1cc2c(c(OC)c1OC)CC(Cc1ccc3c(ccn3C)c1)C2 (centres unmarked) [Compound 12w, 1-methyl-5-((4,5,6-trimethoxy-2,3-dihydro-1H-inden-2-yl)methyl)-1H-indole] | 10 | 85.8 | – | – | – | – | – | –
11 | COc1cc2c(c(OC)c1OC)CC(Cc1ccc(O)cc1)C2 (centres unmarked) [Compound 12m, 4-((4,5,6-trimethoxy-2,3-dihydro-1H-inden-2-yl)methyl)phenol] | 2.9 | 16.4 | – | – | – | – | – | –
12 | COc1cc(CC2Cc3cc(OC)c(OC)c(OC)c3C2)cc(OC)c1OC (centres unmarked) [Compound 12c, 4,5,6-trimethoxy-2–(3,4,5-trimethoxybenzyl)-2,3-dihydro-1H-indene] | 6.96 | 9.48 | – | – | – | – | – | –
13 | COc1cc2c(c(OC)c1OC)CC(Cc1ccc(N(C)C)cc1)C2 (centres unmarked) [Compound 12o, N,N-dimethyl-4-((4,5,6-trimethoxy-2,3-dihydro-1H-inden-2-yl)methyl)aniline] | 5.65 | 6.97 | – | – | – | – | – | –
14 | COc1ccc(CC2Cc3c(cc(OC)c(OC)c3OC)O2)cc1O (centres unmarked) [Compound 15c, 2-methoxy-5-((4,5,6-trimethoxy-2,3-dihydrobenzofuran-2-yl)methyl)phenol] | 52.1 | 87.5 | 0.114 ± 0.023 | 0.1 ± 0.007 | – | 3.58 ± 0.548 | 0.309 ± 0.032 | 0.341 ± 0.064
15 | COc1cc2c(c(OC)c1OC)CC(Cc1ccc(C)c(C)c1)C2 (centres unmarked) [Compound 12i, 2–(3,4-dimethylbenzyl)-4,5,6-trimethoxy-2,3-dihydro-1H-indene] | 3 | 66 | – | – | – | – | – | –
16 | COc1cc2c(c(OC)c1OC)CC(Cc1ccc3[nH]ccc3c1)C2 (centres unmarked) [Compound 12t, 5-((4,5,6-trimethoxy-2,3-dihydro-1H-inden-2-yl)methyl)-1H-indole] | 50.4 | 88.6 | 0.254 ± 0.02 | 0.176 ± 0.024 | – | 0.552 ± 0.075 | 0.284 ± 0.014 | 0.277 ± 0.029
17 | COc1ccc(CC2Cc3cc(OC)c(OC)c(OC)c3C2)cc1N (centres unmarked) [Compound 12j, 2-methoxy-5-((4,5,6-trimethoxy-2,3-dihydro-1H-inden-2-yl)methyl)aniline] | 68.7 | 86.6 | 0.093 ± 0.005 | 0.068 ± 0.006 | – | 0.59 ± 0.062 | 0.136 ± 0.011 | 0.212 ± 0.013
18 | COc1cc2c(c(OC)c1OC)CC(Cc1ccc3c(c1)CCO3)C2 (centres unmarked) [Compound 12q, 5-((4,5,6-trimethoxy-2,3-dihydro-1H-inden-2-yl)methyl)-2,3-dihydrobenzofuran] | 83.6 | 91.9 | 0.104 ± 0.004 | 0.079 ± 0.009 | – | 0.398 ± 0.023 | 0.183 ± 0.009 | 0.22 ± 0.015
19 | COc1cc2c(c(OC)c1OC)CC(Cc1ccc3cc[nH]c3c1)C2 (centres unmarked) [Compound 12u, 6-((4,5,6-trimethoxy-2,3-dihydro-1H-inden-2-yl)methyl)-1H-indole] | 10.8 | 83.9 | – | – | – | – | – | –
20 | COc1ccc(CC2Cc3cc(OC)c(OC)c(OC)c3C2)cc1 (centres unmarked) [Compound 12a, 4,5,6-trimethoxy-2–(4-methoxybenzyl)-2,3-dihydro-1H-indene] | 5.71 | 72.4 | – | – | – | – | – | –
21 | COc1ccc(CC2Cc3cc(OC)c(OC)c(OC)c3C2)cn1 (centres unmarked) [Compound 12k, 2-methoxy-5-((4,5,6-trimethoxy-2,3-dihydro-1H-inden-2-yl)methyl)pyridine] | 4.12 | 13.9 | – | – | – | – | – | –
22 | COc1cc2c(c(OC)c1OC)CC(Cc1ccccc1)C2 (centres unmarked) [Compound 12l, 2-benzyl-4,5,6-trimethoxy-2,3-dihydro-1H-indene] | 1.03 | 7.29 | – | – | – | – | – | –
23 | COc1ccc(CC2Cc3cc(OC)c(OC)c(OC)c3C2=O)cc1O (centres unmarked) [Compound 15d, 2–(3-hydroxy-4-methoxybenzyl)-5,6,7-trimethoxy-2,3-dihydro-1H-inden-1-one] | 39 | 63 | 1.13 ± 0.058 | 0.774 ± 0.051 | – | 6.96 ± 0.843 | 3.41 ± 0.186 | 2.95 ± 0.154
24 | COc1cc2c(c(OC)c1OC)CC(Cc1ccc3ccn(C)c3c1)C2 (centres unmarked) [Compound 12x, 1-methyl-6-((4,5,6-trimethoxy-2,3-dihydro-1H-inden-2-yl)methyl)-1H-indole] | 12.5 | 74.9 | – | – | – | – | – | –
25 | COc1cc2c(c(OC)c1OC)CC(Cc1cccc3[nH]ccc13)C2 (centres unmarked) [Compound 12s, 4-((4,5,6-trimethoxy-2,3-dihydro-1H-inden-2-yl)methyl)-1H-indole] | 9.67 | 67.1 | – | – | – | – | – | –
26 | COc1cc2c(c(OC)c1OC)CC(Cc1ccc(N)c(C)c1)C2 (centres unmarked) [Compound 12h, 2-methyl-4-((4,5,6-trimethoxy-2,3-dihydro-1H-inden-2-yl)methyl)aniline] | 2.25 | 79.8 | – | – | – | – | – | –
